Experimental data from ChEMBL document CHEMBL3044867, “Antifungal activity of glyceollins isolated from soybean elicited with Aspergillus sojae” (2010).
Values after ≈ are worked out from the molar mass of the structure shown.

Columns and labels:
Phytophthora capsici [1] = assay: Inhibition of spore germination of Phytophthora capsici KACC 40157; type: functional, organism-based
In short: (§1)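 Glyceollins were tested at 10, 25, 50, 100, 250 and 500 μg/mL against a 1% DMSO control, with spore suspension at 1.0 × 10^8 spores/mL. 100 μL aliquots went on glass slides in triplicate and were kept in a moist chamber at 25 C for 24 h. Slides were fixed in lactophenol-cotton blue, about 200 spores were counted for germ tubes, and germination was expressed relative to control.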

Sclerotinia sclerotiorum [2] = assay: Antifungal activity against Sclerotinia sclerotiorum KACC 41065 measured 2 to 4 days post dose by two-fold dilution method; type: functional
In short: (§2)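 Two-fold dilution MIC in potato dextrose broth tubes. The DMSO-dissolved sample was serially diluted to final 10, 25, 50, 100, 250, 500 and 750 μg/mL, then inoculated with 10 μL spore suspension (1 × 10^8 spores/mL, from 10-day cultures). Tubes were incubated 2-4 days at 28 C; the control tube held spores only. MIC was the lowest concentration with no visible growth.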

Sclerotinia sclerotiorum [3] = assay: Inhibition of spore germination of Sclerotinia sclerotiorum KACC 41065; type: functional, organism-based; in short: as §1
Botrytis cinerea [4] = assay: Inhibition of spore germination of Botryotinia fuckeliana KACC 40573; type: functional, organism-based; in short: as §1
Phytophthora capsici [5] = assay: Inhibition of spore germination of Phytophthora capsici KACC 40157 at 100 ug/mL measured 3 hr post dose; type: functional; conditions: KACC 40157, 3 h
Phytophthora capsici [6] = assay: Inhibition of spore germination of Phytophthora capsici KACC 40157 at 25 to 100 ug/mL; type: functional, organism-based; conditions: TDE = time-dependent effect
Phytophthora capsici [7] = assay: Inhibition of spore germination of Phytophthora capsici KACC 40157 at 100 ug/mL; type: functional
Phytophthora capsici [8] = assay: Antifungal activity against Phytophthora capsici KACC 40157 assessed as inhibition of radial growth at 0.6 mg/disk incubated for 4 to 6 days by disk diffusion method; type: functional
In short: (§3)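 Disk diffusion on PDA in 9 cm dishes. Sample in DMSO at 40 mg/mL; paper disks loaded with 5 or 15 μL, dried, and set equidistantly. A 6 mm agar plug of the pathogen was placed upside down in the centre. Plates were incubated at 25 C for 4-6 days, until solvent-control growth reached the edge. % inhibition = radial growth versus control; triplicate plates; mean ± SD of three experiments.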

Fusarium oxysporum [9] = assay: Antifungal activity against Fusarium oxysporum KACC 41083 assessed as inhibition of radial growth at 0.6 mg/disk incubated for 4 to 6 days by disk diffusion method; type: functional; in short: as §3
Phytophthora capsici [10] = assay: Inhibition of spore germination of Phytophthora capsici KACC 40157 at 25 ug/mL measured 4 hr post dose; type: functional; conditions: KACC 40157, 4 h
Fusarium oxysporum [11] = assay: Antifungal activity against Fusarium oxysporum KACC 41083 measured 2 to 4 days post dose by two-fold dilution method; type: functional; in short: as §2
Botrytis cinerea [12] = assay: Antifungal activity against Botryotinia fuckeliana KACC 40573 assessed as inhibition of radial growth at 0.2 mg/disk incubated for 4 to 6 days by disk diffusion method; type: functional; in short: as §3
Botrytis cinerea [13] = assay: Antifungal activity against Botryotinia fuckeliana KACC 40573 assessed as inhibition of radial growth at 0.6 mg/disk incubated for 4 to 6 days by disk diffusion method; type: functional; in short: as §3
Phytophthora capsici [14] = assay: Antifungal activity against Phytophthora capsici KACC 40157 measured 2 to 4 days post dose by two fold dilution method; type: functional; in short: as §2
Botrytis cinerea [15] = assay: Antifungal activity against Botryotinia fuckeliana KACC 40573 measured 2 to 4 days post dose by two fold dilution method; type: functional; in short: as §2
Phytophthora capsici [16] = assay: Antifungal activity against Phytophthora capsici KACC 40157 assessed as inhibition of radial growth at 0.2 mg/disk incubated for 4 to 6 days by disk diffusion method; type: functional; in short: as §3
Phytophthora capsici [17] = assay: Inhibition of spore germination of Phytophthora capsici KACC 40157 at 250 ug/mL; type: functional; in short: as §1
Fusarium oxysporum [18] = assay: Inhibition of spore germination of Fusarium oxysporum KACC 41083 at 100 to 500 ug/mL; type: functional; in short: as §1
Botrytis cinerea [19] = assay: Inhibition of spore germination of Botryotinia fuckeliana KACC 40573 at 100 to 500 ug/mL; type: functional; in short: as §1
Sclerotinia sclerotiorum [20] = assay: Antifungal activity against Sclerotinia sclerotiorum KACC 41065 assessed as inhibition of radial growth at 0.2 mg/disk incubated for 4 to 6 days by disk diffusion method; type: functional; in short: as §3
Sclerotinia sclerotiorum [21] = assay: Inhibition of spore germination of Sclerotinia sclerotiorum KACC 41065 at 500 ug/mL; type: functional; in short: as §1
Fusarium oxysporum [22] = assay: Inhibition of spore germination of Fusarium oxysporum KACC 41083; type: functional, organism-based; in short: as §1
Fusarium oxysporum [23] = assay: Antifungal activity against Fusarium oxysporum KACC 41083 assessed as inhibition of radial growth at 0.2 mg/disk incubated for 4 to 6 days by disk diffusion method; type: functional; in short: as §3
Sclerotinia sclerotiorum [24] = assay: Antifungal activity against Sclerotinia sclerotiorum KACC 41065 assessed as inhibition of radial growth at 0.6 mg/disk incubated for 4 to 6 days by disk diffusion method; type: functional; in short: as §3
Phytophthora capsici [25] = assay: Inhibition of spore germination of Phytophthora capsici KACC 40157 at 100 ug/mL measured 2 hr post dose; type: functional; conditions: KACC 40157, 2 h

## C=C(C)[C@@H]1Cc2cc3c(cc2O1)OC[C@@]1(O)c2ccc(O)cc2O[C@@H]31 [GLYCEOLLIN III]
Phytophthora capsici [1]
  inhibition: Dose-dependent effect
Sclerotinia sclerotiorum [2]
  MIC: 50 µg/mL (≈ 148 µM)
Sclerotinia sclerotiorum [3]
  inhibition: Dose-dependent effect
Botrytis cinerea [4]
  inhibition: Dose-dependent effect
Phytophthora capsici [5]
  inhibition at 100 µg/mL: 100%
Phytophthora capsici [6]
  inhibition: tde
Phytophthora capsici [7]
  inhibition at 100 µg/mL: 100%
Phytophthora capsici [8]
  inhibition (INH): 40.5%
Fusarium oxysporum [9]
  inhibition (INH): 40.1%
Phytophthora capsici [10]
  inhibition at 25 µg/mL: 50%
Fusarium oxysporum [11]
  MIC: 250 µg/mL (≈ 739 µM)
Botrytis cinerea [12]
  inhibition (INH): 10.9%
Botrytis cinerea [13]
  inhibition (INH): 22.1%
Phytophthora capsici [14]
  MIC: 25 µg/mL (≈ 73.9 µM)
Botrytis cinerea [15]
  MIC: 750 µg/mL (≈ 2220 µM)
Phytophthora capsici [16]
  inhibition (INH): 37.5%
Phytophthora capsici [17]
  inhibition at 250 µg/mL: 100%
Fusarium oxysporum [18]
  inhibition (INH): 40%
Botrytis cinerea [19]
  inhibition (INH): 40%
Sclerotinia sclerotiorum [20]
  inhibition (INH): 48.2%
Sclerotinia sclerotiorum [21]
  inhibition at 500 µg/mL: 100%
Fusarium oxysporum [22]
  inhibition: Dose-dependent effect
Fusarium oxysporum [23]
  inhibition (INH): 27.4%
Sclerotinia sclerotiorum [24]
  inhibition (INH): 61%
Phytophthora capsici [25]
  inhibition at 100 µg/mL: 95%

## CC1(C)C=Cc2cc3c(cc2O1)OC[C@@]1(O)c2ccc(O)cc2O[C@@H]31 [GLYCEOLLIN II]
Phytophthora capsici [1]
  inhibition: Dose-dependent effect
Sclerotinia sclerotiorum [2]
  MIC: 50 µg/mL (≈ 148 µM)
Sclerotinia sclerotiorum [3]
  inhibition: Dose-dependent effect
Botrytis cinerea [4]
  inhibition: Dose-dependent effect
Phytophthora capsici [5]
  inhibition at 100 µg/mL: 100%
Phytophthora capsici [6]
  inhibition: tde
Phytophthora capsici [7]
  inhibition at 100 µg/mL: 100%
Phytophthora capsici [8]
  inhibition (INH): 40.5%
Fusarium oxysporum [9]
  inhibition (INH): 40.1%
Phytophthora capsici [10]
  inhibition at 25 µg/mL: 50%
Fusarium oxysporum [11]
  MIC: 250 µg/mL (≈ 739 µM)
Botrytis cinerea [12]
  inhibition (INH): 10.9%
Botrytis cinerea [13]
  inhibition (INH): 22.1%
Phytophthora capsici [14]
  MIC: 25 µg/mL (≈ 73.9 µM)
Botrytis cinerea [15]
  MIC: 750 µg/mL (≈ 2220 µM)
Phytophthora capsici [16]
  inhibition (INH): 37.5%
Phytophthora capsici [17]
  inhibition at 250 µg/mL: 100%
Fusarium oxysporum [18]
  inhibition (INH): 40%
Botrytis cinerea [19]
  inhibition (INH): 40%
Sclerotinia sclerotiorum [20]
  inhibition (INH): 48.2%
Sclerotinia sclerotiorum [21]
  inhibition at 500 µg/mL: 100%
Fusarium oxysporum [22]
  inhibition: Dose-dependent effect
Fusarium oxysporum [23]
  inhibition (INH): 27.4%
Sclerotinia sclerotiorum [24]
  inhibition (INH): 61%
Phytophthora capsici [25]
  inhibition at 100 µg/mL: 95%

## CC1(C)C=Cc2c(ccc3c2OC[C@@]2(O)c4ccc(O)cc4O[C@@H]32)O1 [GLYCEOLLIN I]
Phytophthora capsici [1]
  inhibition: Dose-dependent effect
Sclerotinia sclerotiorum [2]
  MIC: 50 µg/mL (≈ 148 µM)
Sclerotinia sclerotiorum [3]
  inhibition: Dose-dependent effect
Botrytis cinerea [4]
  inhibition: Dose-dependent effect
Phytophthora capsici [5]
  inhibition at 100 µg/mL: 100%
Phytophthora capsici [6]
  inhibition: tde
Phytophthora capsici [7]
  inhibition at 100 µg/mL: 100%
Phytophthora capsici [8]
  inhibition (INH): 40.5%
Fusarium oxysporum [9]
  inhibition (INH): 40.1%
Phytophthora capsici [10]
  inhibition at 25 µg/mL: 50%
Fusarium oxysporum [11]
  MIC: 250 µg/mL (≈ 739 µM)
Botrytis cinerea [12]
  inhibition (INH): 10.9%
Botrytis cinerea [13]
  inhibition (INH): 22.1%
Phytophthora capsici [14]
  MIC: 25 µg/mL (≈ 73.9 µM)
Botrytis cinerea [15]
  MIC: 750 µg/mL (≈ 2220 µM)
Phytophthora capsici [16]
  inhibition (INH): 37.5%
Phytophthora capsici [17]
  inhibition at 250 µg/mL: 100%
Fusarium oxysporum [18]
  inhibition (INH): 40%
Botrytis cinerea [19]
  inhibition (INH): 40%
Sclerotinia sclerotiorum [20]
  inhibition (INH): 48.2%
Sclerotinia sclerotiorum [21]
  inhibition at 500 µg/mL: 100%
Fusarium oxysporum [22]
  inhibition: Dose-dependent effect
Fusarium oxysporum [23]
  inhibition (INH): 27.4%
Sclerotinia sclerotiorum [24]
  inhibition (INH): 61%
Phytophthora capsici [25]
  inhibition at 100 µg/mL: 95%
